This excerpt belongs to a sample that is enriched for hits.
PDI turbidity: blocks human protein disulfide isomerase activity | actives 0.052% (n = 350,000) | PDI insulin aggregation turbidity, A650, 90 min | P07237 | inhibition, % at 10 µM | AID 588391;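 active means mean inhibition across replicates of 30% or more, whatever share of single replicates reach that level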
Target sequence (P07237 whole entry, looked up): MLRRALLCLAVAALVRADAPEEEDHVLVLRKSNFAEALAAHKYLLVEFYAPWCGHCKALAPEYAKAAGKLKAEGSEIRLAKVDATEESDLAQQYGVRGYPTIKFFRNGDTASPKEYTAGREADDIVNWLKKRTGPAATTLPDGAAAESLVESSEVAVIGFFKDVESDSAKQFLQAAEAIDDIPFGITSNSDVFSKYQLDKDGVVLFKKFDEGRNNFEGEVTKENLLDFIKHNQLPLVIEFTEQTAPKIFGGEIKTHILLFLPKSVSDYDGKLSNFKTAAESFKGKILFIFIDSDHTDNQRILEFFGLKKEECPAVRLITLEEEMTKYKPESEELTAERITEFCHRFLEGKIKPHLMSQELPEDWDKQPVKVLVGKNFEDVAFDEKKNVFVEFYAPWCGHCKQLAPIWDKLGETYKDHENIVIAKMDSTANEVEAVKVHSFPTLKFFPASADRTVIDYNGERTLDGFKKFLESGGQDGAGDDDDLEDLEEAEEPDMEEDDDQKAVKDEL
FGF22 binding: binders of recombinant human FGF22 by thermal shift; activity (Tm shift, normalised), % at 9.99 µM; AID 651658; actives 1.5% (n = 340,000); SYPRO orange fluorescence; percent of sucrose octasulfate shift, DMSO zero; Q9HCT0;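 active means mean Tm shift, scaled 0 neutral to 100 positive control, at about 1.3% or above, every replicate too, limit read from the data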
ERp5 block: inhibitors of human ERp5. Q15084. ERp5 insulin aggregation, absorbance 650 nm, 90 min. inhibition, % at 9.99 µM. actives 0.05% (n = 350,000);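 active means mean replicate inhibition above about 25%, with every replicate also reaching it, limit read from the data, passing the limit was not always enough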
ERAP1 inh: ERAP1 (human) enzyme inhibition. Q9NZ08. recombinant ERAP1, Leu-AMC fluorescence, 60 min. inhibition, % at 10.7 µM. actives 0.15% (n = 340,000);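 active means mean replicate inhibition of at least 30%, or all replicates individually reaching that 30% level; inactive means mean below 30% and not every replicate reaching it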;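 further: 0% = neutral control wells and 100% = L-leucinethiol positive control wells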
S100A4 MyoIIA: inhibitors of human S100A4 binding to myosin IIA peptide; P26447; S100A4/TAMRA-MyoIIA peptide fluorescence polarization; inhibition, % at 10.7 µM; actives 0.14% (n = 360,000);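 active means mean inhibition of at least 70% across replicates, with every replicate also reaching that level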
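Material: S100A4 monomer protein / Buffer or medium: 50 mM HEPES pH 7.2, 10 mM CaCl2, 100 mM KCl / Times: 5 min incubation before reading / Benchmarks: neutral control DMSO, positive control TFP / Reagent: labelled myosin peptide probe, 5 nM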
* hit, by the source's call; nt = no result given.

SMILES	PDI turbidity	FGF22 binding	ERp5 block	ERAP1 inh	S100A4 MyoIIA
COc1ccccc1C(=O)C1CCCN(C(=O)c2cc(C(C)C)no2)C1 (configuration not stated)	3	0	3	-2	0
COc1ccc(-c2csc(C(C)(NC(C)=O)c3ccc(OC)cc3)n2)cc1 (configuration not stated)	-5	0	3	-2	1
OCCCNC(=S)Nc1ccc(Oc2ccccc2)cc1	6	44*	-5	4	-3
O=C(CCSc1ccccc1)N1CCCC1	5	44*	-3	-3	1
COc1ccc(-c2cc(C(F)F)n3ncc(C(=O)N4CCCc5ccccc54)c3n2)cc1	-6	0	2	0	6
O=C(NC1CCCC1)[C@@H]1[C@@H](CO)[C@@H]2Cn3c(ccc(-c4cccnc4)c3=O)[C@H]1N2CC1CC1	nt	0	28*	nt	nt
O=C(COC(=O)c1ccc(OC(F)(F)F)cc1)NCCN1C(=O)CSC1=O	-1	0	10	0	4
CCCCCn1c(=O)c(C(=O)c2ccccc2)nc2ccccc21	-4	nt	-1	3	-1
COc1cc2cc(CN(CCCN3CCOCC3)Cc3nnnn3Cc3ccccc3)c(=O)[nH]c2cc1OC	2	0	1	-1	9
O=C(O)c1ccccc1Nc1ccccc1C(=O)O	-7	0	0	1	-3
O=C(COc1cccc2cccnc12)N1CCc2ccccc21	-3	43*	2	1	4
CCC1CCCCN1C(=O)CSc1nnc(CNC(=O)c2ccco2)o1 (configuration not stated)	-8	nt	nt	nt	nt
C[C@H]1CN([C@@H](C)CO)C(=O)Cc2cc(NC(=O)Nc3ccc(C(F)(F)F)cc3)ccc2O[C@@H]1CN(C)Cc1ccc(Cl)c(Cl)c1	nt	0	-7	-1	19
CCCN1[C@H](CO)[C@H](c2ccc(C3=CCCCC3)cc2)[C@@H]1CNC(=O)COC	nt	nt	2	-1	-1
COc1ccccc1CNc1nc(S(=O)(=O)c2ccccc2)c(Cl)s1	8	nt	nt	nt	nt
CCSc1nnc(CSc2ncccn2)n1C	5	44*	2	3	-7
COc1cccc(NC(=S)/C(=C(\[O-])c2cc(C)n(-c3ccccc3F)c2C)[n+]2ccc(N(C)C)cc2)c1	-2	43*	6	0	-9
CC(C)n1c(SCC(=O)Nc2ccccc2)nc2c1c(=O)[nH]c(=O)n2C	-9	0	2	0	3
CS(=O)(=O)Nc1nnc(SCC(=O)Nc2cccc([N+](=O)[O-])c2)s1	-1	43*	3	-5	2
Cc1csc(/N=C/c2ccc([N+](=O)[O-])cc2)n1	-12	0	-1	-1	0
CC(C)[C@H](NC(=O)C1CC1)C(=O)N1CCC[C@H]1C(=O)NCCc1ccccc1Cl	nt	0	4	-1	1
COc1ccc(S(=O)(=O)Nc2ccc3c(c2)C(=O)N([C@@H](C)CO)C[C@H](C)[C@H](CN(C)C(=O)Nc2c(C)noc2C)OCCCC[C@@H](C)O3)cc1	nt	0	0	1	-3
O=C(C[C@@H]1CC[C@H](NS(=O)(=O)c2cccc(F)c2)[C@@H](CO)O1)NCc1ccc2c(c1)OCO2	nt	0	2	3	-2
CC(=O)N(c1ccccc1C)S(=O)(=O)c1ccc(Cl)cc1	0	43*	1	0	-22
O=C(Nc1ccccc1)OC1CC2CC1C1CCCC21 (configuration not stated)	3	43*	0	-3	-3
SMILES	PDI turbidity	FGF22 binding	ERp5 block	ERAP1 inh	S100A4 MyoIIA
Cc1cccc(C)c1-n1c(SCC(=O)Nc2ccc(C(=O)O)cc2)nnc1-c1cccc(S(=O)(=O)N(C)C)c1	5	43*	2	-4	3
O=C(Nc1ccc(Cl)cc1)Nc1ccccc1NS(=O)(=O)c1cccs1	-4	0	-2	-12	-3
COc1ccc(N2C(=O)C3CC(C)=C(C)CC3C2=O)c(OC)c1 (configuration not stated)	21	nt	nt	nt	nt
COC(=O)c1ccc(CNC(=O)Cn2cnc(C(=O)Nc3ccc(C)c(C)c3)n2)cc1	-8	0	2	-5	2
CCOC(=O)c1cc(=O)nc(N)s1	-18	43*	-1	0	-2
COc1ccc(-c2cc3ccccc3oc2=O)cc1NC(=O)c1ccc(Br)o1	2	nt	nt	nt	nt
CCc1nnc(NC(=O)c2cc([N+](=O)[O-])ccc2N2CCOCC2)s1	-2	0	5	-2	0
O=C(CCCCn1ccc(=O)[nH]c1=O)Nc1ccc(O)c(C(=O)O)c1	8	43*	-1	4	1
CN(C)S(=O)(=O)Oc1ccsc1C(=O)Nc1ccc(Br)cc1	6	57*	-9	-3	0

High-throughput results from PubChem BioAssay.
